Tests used:
HL-60 [1] = assay: Antitumor activity against human HL-60 cells xenografted in immunodeficient athymic mouse assessed as inhibition of tumor growth at 75 mg/kg, ip administered twice daily for 13 days relative to control; assay type: functional, organism-based; details: time 13.0 day
[2] = Toxicity in athymic nude rat xenografted with human SW620 cells assessed as maximal body weight loss at 25 mg/kg/day, iv for 24 h following 4 days; assay type: organism-based, SW-620; details: in vivo, 96 h, time 4 day
Procedure, shortened: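 Male nude rats bearing SW620 xenografts received vehicle or AZD1152 at 25 mg/kg/d i.v. once daily for 4 consecutive days. Body weight was tracked, with maximal loss taken relative to vehicle-treated animals.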

HL-60 [3] = assay: Antitumor activity against human HL-60 cells xenografted in immunodeficient athymic mouse assessed as inhibition of tumor growth at 45 mg/kg, iv administered twice daily for 5 days relative to control; assay type: functional; details: HL-60, 120 h, time 5 day

## Cc1cc(Nc2cc(N3CCN(C)CC3)nc(Sc3ccc(NC(=O)C4CC4)cc3)n2)n[nH]1
HL-60 [1]
  inhibition: 98%

## CCN(CCCOc1ccc2c(Nc3cc(CC(=O)Nc4cccc(F)c4)n[nH]3)ncnc2c1)CCOP(=O)(O)O [BARASERTIB]
[2]
  Activity: 5%

## CCc1cccc(CC)c1NC(=O)N1Cc2[nH]nc(NC(=O)c3ccc(N4CCN(C)CC4)cc3)c2C1 [PHA-680632]
HL-60 [3]
  inhibition in vivo at 45 mg/kg: 85%

— ChEMBL document CHEMBL5715941, “AZD1152, a selective inhibitor of Aurora B kinase, inhibits human tumor xenograft growth by inducing apoptosis” (Clin Cancer Res, 2007)
